Experimental data from different studies.
Protocols differ between the studies behind these lines. Converted amounts (≈) assume the structure as drawn.
Organism: Escherichia coli

O=C(Sc1cccccc1=O)c1ccc(C(F)(F)F)cc1  MIC80 (microbial growth, broth dilution; ATCC35218): 66.7 µM (≈ 20.7 µg/mL)
COc1c(C)c(OCc2ccccc2)c(C)c(O)c1C(=O)/C=C/c1ccccc1  MBC (microbial killing, broth dilution; ATCC25922): > 5000 µg/mL
COc1cc(C=Cc2cc(-c3ccccc3)nc(O)n2)ccc1O  inhibition zone (microbial growth, disc diffusion; ATCC25922; 500 µg/mL): 19.7 mm
CC1(C)SC2C(NC(=O)C(NC(=O)C3=C(O)C(Cc4ccsc4)NC3=O)c3ccccc3)C(=O)N2C1C(=O)O (stereo not shown)  inhibition zone (microbial growth, well diffusion; BW25113; 200 µM): 10 mm
O=C(N[C@H](CO)[C@H](O)c1ccc([N+](=O)[O-])cc1)C(Cl)Cl  MIC90 (microbial growth; ATCC25922): 0.98 µg/mL (≈ 0.00303 mM)
CC1(C)S[C@@H]2[C@H](NC(=O)[C@H](N)c3ccc(O)cc3)C(=O)N2[C@H]1C(=O)O  inhibition zone (microbial growth, disc diffusion; ATCC25922; 250 µg/mL): 11.2 mm
CCOC(=O)c1c(N)csc1-c1cn(-c2ccccc2)nc1-c1ccc(C)cc1  MBC (microbial killing, broth dilution): 0.125 µg/mL (≈ 0.00031 mM)
Oc1ccc(-c2ccsc2)cc1O  IC50 (microbial growth; AS19; 10 h): 29.9 µM
CC[C@H](C)[C@H](NC(=O)OCC1c2ccccc2-c2ccccc21)C(=O)Sc1cccccc1=O  MIC80 (microbial growth, broth dilution; ATCC35218): > 100 µM
C=CCOc1c(C)c(O)c(C(=O)/C=C/c2ccccc2)c(OC)c1C  MBC (microbial killing, broth dilution; ATCC25922): > 5000 µg/mL
COc1ccc(-n2cc(COc3cc(C(C)C)ccc3C)nn2)cc1  IC50 (microbial growth, broth dilution; ATCC25922): 320 µg/mL
COc1c(N2C[C@@H]3CCCN[C@@H]3C2)c(F)cc2c(=O)c(C(=O)O)cn(C3CC3)c12  MIC90 (microbial growth; ATCC25922): 0.06 µg/mL (≈ 0.000149 mM)
O=C1C=C(O)C(=O)c2ccccc21  IC50 (microbial growth, broth dilution; ATCC25922): 179 µg/mL
COc1cc(C=Cc2cc(-c3ccc(N(C)C)cc3)nc(O)n2)ccc1O  inhibition zone (microbial growth, disc diffusion; ATCC25922; 250 µg/mL): 6 mm
O=c1cccccc1SSc1cccccc1=O  MIC80 (microbial growth, broth dilution; ATCC35218): 19.8 µM (≈ 5.43 µg/mL)
O=S(=O)(Oc1cccc2cccnc12)c1cccs1  IC50 (microbial growth, broth dilution; ATCC25922): 165 µg/mL
COc1cc(C=CC(=O)CC(c2ccc(N(C)C)cc2)n2ccnc2)ccc1O (stereo not shown)  inhibition zone (microbial growth, disc diffusion; ATCC25922; 500 µg/mL): 8.67 mm
Cc1cc(N)c2ccccc2[n+]1CCCCCCCCCC[n+]1c(C)cc(N)c2ccccc21  inhibition zone (microbial growth, disc diffusion; 50 µg/disc): 0 mm
CCCC(=O)Oc1c(C)c(O)c(C(=O)/C=C/c2ccccc2)c(OC)c1C  MBC (microbial killing, broth dilution; ATCC25922): > 5000 µg/mL
C#CCCCCCCCCC=CCC(O)CC(O)CO (stereo not shown)  IC50 (microbial growth, broth dilution; ATCC35218): > 200 µg/mL
COc1c(C)c(OS(=O)(=O)c2ccc3ccccc3c2)c(C)c(OS(=O)(=O)c2ccc3ccccc3c2)c1C(=O)/C=C/c1ccccc1  inhibition zone (microbial growth, well diffusion; ATCC25922; 5 µg/mL): 12 mm
COc1ccc(-n2cc(COc3cccc4cccnc34)nn2)cc1  IC50 (microbial growth, broth dilution; ATCC25922): 376 µg/mL
CCCCCCCCCC(=O)Oc1c(C)c(O)c(C(=O)/C=C/c2ccccc2)c(OC)c1C  MBC (microbial killing, broth dilution; ATCC25922): > 5000 µg/mL
CCCCCCCCCCCCCC(O)CC(O)CO (stereo not shown)  IC50 (microbial growth, broth dilution; ATCC35218): > 200 µg/mL
CC(C)c1cccc(=O)c(O)c1  MIC80 (microbial growth, broth dilution; ATCC35218): 44.4 µM (≈ 7.29 µg/mL)
CC(C)CC1NC(=O)C(C(=O)NC(C(=O)NC2C(=O)N3C2SC(C)(C)C3C(=O)O)c2ccccc2)=C1O (stereo not shown)  inhibition zone (microbial growth, well diffusion; BW25113; 200 µM): 9 mm
CCCCCC(=O)Oc1c(C)c(O)c(C(=O)/C=C/c2ccccc2)c(OC)c1C  MBC (microbial killing, broth dilution; ATCC25922): > 5000 µg/mL
CC(C)c1ccc(O)c(=O)cc1  MIC80 (microbial growth, broth dilution; ATCC35218): 58.1 µM (≈ 9.54 µg/mL)
O=C(O)c1cn(C2CC2)c2cc(N3CCNCC3)c(F)cc2c1=O  inhibition zone (microbial growth; SG458; 1000 µg/mL): 28.5 mm
Cc1ccc(S(=O)(=O)Oc2cccc3cccnc23)cc1  IC50 (microbial growth, broth dilution; ATCC25922): 133 µg/mL
COc1cc(C=CC(=O)CC(c2ccc([N+](=O)[O-])cc2)n2ccnc2)ccc1O (stereo not shown)  inhibition zone (microbial growth, disc diffusion; ATCC25922; 500 µg/mL): 10.3 mm
COc1ccc(-n2cc(COC3=CC(=O)c4ccccc4C3=O)nn2)cc1  IC50 (microbial growth, broth dilution; ATCC25922): 314 µg/mL
O=C(N/N=C/c1ccc([N+](=O)[O-])o1)c1ccc(O)cc1  MIC90 (microbial growth; ATCC 8739, ATCC8739): > 1000 µg/mL
c1ccc(-n2cc(COc3cccc4cccnc34)nn2)cc1  IC50 (microbial growth, broth dilution; ATCC25922): 408 µg/mL
CCN1CCN(C(=O)N[C@@H](C(=O)N[C@@H]2C(=O)N3[C@@H]2SC(C)(C)[C@@H]3C(=O)O)c2ccccc2)C(=O)C1=O  inhibition zone (microbial growth, well diffusion; BW25113; 200 µM): 19 mm
COc1c(C)c(OC)c2c(c1C)OC(c1ccccc1)CC2=O (stereo not shown)  MBC (microbial killing, broth dilution; ATCC25922): > 5000 µg/mL
CC1(C)SC2C(NC(=O)C(NC(=O)C3=C(O)C(Cc4ccccc4)NC3=O)c3ccccc3)C(=O)N2C1C(=O)O (stereo not shown)  inhibition zone (microbial growth, well diffusion; BW25113; 200 µM): 12 mm
O=S(=O)(Oc1cccc2cccnc12)c1ccccc1  IC50 (microbial growth, broth dilution; ATCC25922): 277 µg/mL
CC1(C)SC2C(NC(=O)C(NC(=O)C3=C(O)C4(CC4)NC3=O)c3ccccc3)C(=O)N2C1C(=O)O (stereo not shown)  inhibition zone (microbial growth, well diffusion; BW25113; 200 µM): 10 mm
Oc1ccc(-c2cc(Cl)sc2Cl)cc1O  IC50 (microbial growth; AS19; 10 h): 6.1 µM
